An excerpt weighted towards active compounds, which were near 2.6% of everything screened.
SENP7 inh – inhibitors of human SENP7 protease | Q9BQF6 | recombinant SENP7, Z-RLRGG-aminoluciferin luminescence, 40 min | inhibition, % at 5 µM | 1.5% of 330,000 active;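 active means inhibition above about 50% at the single test dose, limit read from the data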
SENP8 block-1 – blocks human SENP8 cleavage of Nedd8 substrate; 0.64% of 360,000 active; recombinant SENP8, Nedd8 substrate fluorescence; Q96LD8; inhibition, % at 20 µM; in the data active means inhibition mostly above about 40%, no sharp cut-off; inactive means mostly below about 27%
SENP8 block-2 – SENP8 protease inhibition; 1.2% of 330,000 active; purified SENP8, Z-RLRGG-aminoluciferin cleavage, luminescence; inhibition, % at 10 µM; AID 2540; Q96LD8; in the data active means inhibition above about 50%
Platelet DG rel – modulates dense granule release in human platelets; human platelet-rich plasma, SFLLRN dense granule ATP release, luminescence; inhibition, %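 (compounds screened at 7.5 µM in platelet-rich plasma)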; 0.22% of 300,000 active; AID 1663;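 active means mean replicate score, as percent of positive control, at or above 50; inconclusive means mean below 50 but at least one replicate at or above 50; inactive means mean and every replicate below 50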
SENP1 inh – blocks the human SENP1 SUMO protease catalytic domain | Q9P0U3 | recombinant SENP1 catalytic domain, CyPet-SUMO1-YPet FRET cleavage | inhibition, % at 10 µM | 0.21% of 360,000 active | AID 624204;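 active means inhibition at least 30% at 10 µM, raw YFP signal under a set limit, fluorescence ratio 0.5 to 1.5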
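system = hSENP1 catalytic domain, recombinant | reagent = SFCypet-SUMO1-SFYpet substrate at 25 nM | doses = one dose per compound, 10 µM, 0.5% DMSO | incubation = enzyme reaction for 50 min at room temperature, dark | measured by = FRET, CFP and YFP emission | controls = no-enzyme low, enzyme-DMSO high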
SENP6 block – blocks the human protease SENP6 | Recombinant SENP6 catalytic domain, aminoluciferin luminescence | AID 2599 | inhibition, % at 10 µM | 1.8% of 330,000 active;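 active means inhibition above about 50% at the single tested dose, limit read from the data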
Target sequence (Q9GZR1 628-1112 limits assumed): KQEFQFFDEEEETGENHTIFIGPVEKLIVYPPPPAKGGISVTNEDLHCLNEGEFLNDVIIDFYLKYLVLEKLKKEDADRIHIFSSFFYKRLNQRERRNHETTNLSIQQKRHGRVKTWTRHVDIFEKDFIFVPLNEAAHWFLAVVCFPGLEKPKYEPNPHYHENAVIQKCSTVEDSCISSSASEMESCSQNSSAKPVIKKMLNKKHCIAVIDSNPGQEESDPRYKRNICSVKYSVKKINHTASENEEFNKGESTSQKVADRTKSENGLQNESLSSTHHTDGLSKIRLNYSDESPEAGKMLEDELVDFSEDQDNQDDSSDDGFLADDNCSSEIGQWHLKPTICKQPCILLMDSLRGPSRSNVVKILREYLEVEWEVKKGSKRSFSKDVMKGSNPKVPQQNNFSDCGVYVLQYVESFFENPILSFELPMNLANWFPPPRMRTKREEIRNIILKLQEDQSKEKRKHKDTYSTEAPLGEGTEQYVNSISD
SENP8 conf – human SENP8 inhibition, confirmed. shares compounds with SENP7 inh. Recombinant SENP8, Z-RLRGG-aminoluciferin luminescence, 60 min. inhibition, % at 12.5 µM. 40% of 6,200 active. AID 488912;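 active means mean inhibition across replicates above about 50%, limit read from the data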
SENP6 conf – confirmation of human SENP6 protease inhibitors. shares compounds with SENP7 inh. recombinant SENP6, Z-RLRGG-aminoluciferin luminescence. inhibition, % at 12.5 µM. 58% of 6,200 active
SENP7 conf – human SENP7 inhibition, confirmed; shares compounds with SENP7 inh; recombinant SENP7, Z-RLRGG-aminoluciferin luminescence, 40 min; inhibition, % at 12.5 µM; 69% of 6,200 active; AID 488917
Casp3 SENP sel – selectivity test for SENP inhibitors: human caspase-3 inhibition. shares compounds with SENP7 inh. purified caspase-3, Z-DEVD-aminoluciferin luminescence, 60 min. inhibition, % at 12.5 µM. 60% of 6,200 active;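 active means mean inhibition above about 50%, limit read from the data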
Target sequence (P42574 28-227 limits assumed): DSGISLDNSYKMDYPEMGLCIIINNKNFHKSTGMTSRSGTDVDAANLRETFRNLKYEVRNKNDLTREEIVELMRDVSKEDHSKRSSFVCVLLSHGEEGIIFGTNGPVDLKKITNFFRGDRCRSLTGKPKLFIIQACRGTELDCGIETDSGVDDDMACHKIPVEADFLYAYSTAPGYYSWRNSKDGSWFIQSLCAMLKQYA
Luc interf – counter-screen for SENP inhibitors: luminescence interference | AID 488919 | 39% of 6,200 active | shares compounds with SENP7 inh | Pre-incubated SENP8/Z-RLRGG-aminoluciferin, luciferase luminescence interference | inhibition, % at 12.5 µM;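 active means mean inhibition above about 50% when retested at one dose, limit read from the data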
A number is an active result; – = inactive; ? = inconclusive; · = not tested or not shown.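 How the source made its calls, unless noted: active means mean inhibition above about 50% in the one-dose retest (limit read from the data); inactive means the rest.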

SMILES	SENP7 inh	SENP8 block-1	SENP8 block-2	Platelet DG rel	SENP1 inh	SENP6 block	SENP8 conf	SENP6 conf	SENP7 conf	Casp3 SENP sel	Luc interf
O=C(Nc1ccc2c(c1)OCO2)Nc1ccccc1F	98.9	–	94.7	?	–	94.0	96.5	97.9	101.8	96.8	68.2
CCOC(=O)N1CCC(N2C(=O)c3ccc(C(=O)NCCC(C)C)cc3C2=O)CC1	–	–	–	–	–	–	·	·	·	·	·
COc1cccc(NC(=O)CN(C)C(=O)c2csc3c2CCCC3)c1	–	–	–	·	–	–	·	·	·	·	·
Cc1ccccc1/C=C\c1nc2ccccc2c(=O)[nH]1	85	–	69	–	–	76	–	–	62	–	–
CCOC(=O)N=Nc1c(O)n(CC)c2ccccc12	–	–	–	–	–	–	·	·	·	·	·
O=C(NCCO)c1ccc2c3n(nc2c1)-c1ccc(Cl)cc1CO3	–	–	–	–	–	–	·	·	·	·	·
O=C(CCN1C(=O)S/C(=C\c2ccc(Cl)cc2)C1=O)Nc1ccc(C(=O)O)cc1	–	–	–	–	–	–	·	·	·	·	·
Cc1csc(C(C#N)C(=O)c2cc3ccccc3o2)n1 (stereo not drawn)	–	–	53.9	–	–	59.2	–	73.3	86.1	78.7	–
COc1ccc(-c2nc(-c3ccc(C(=O)O)cc3)no2)cc1	94.9	–	97.3	–	–	97.8	98.2	98.4	101.7	86.1	97.4
CC(=O)Nc1ccc2c(c1)C(=Nc1ccc(C)cc1)c1ccccc1-2	·	–	·	·	–	·	·	·	·	·	·
CCOc1cc(/C=C2/SC(=S)N(Cc3ccccc3)C2=O)ccc1O	–	–	–	–	–	–	·	·	·	·	·
O=C(O)c1ccc(-c2nnc(-c3cccc(Br)c3)o2)cc1	–	–	–	–	–	92.9	88.9	89.9	92.8	97.8	–
CCc1noc(C)c1C(=O)N1CCN(S(=O)(=O)c2cccs2)CC1	–	–	–	–	–	–	·	·	·	·	·
CCOC(=O)[C@]12Cc3c(cc(OC)c(OC)c3OC)[C@H]1N(Cc1ccccc1)C(=O)c1cc(OC)ccc12	·	–	·	·	–	·	·	·	·	·	·
Cc1cccc2nc(CSc3ccccc3N)cn12	–	–	–	–	–	–	·	·	·	·	·
COc1ccc2c(=O)c(-c3ccc4c(c3)OCO4)coc2c1	96	–	84	–	–	88	56	87	64	77	–
O=C(Nc1ccccc1)Nc1ccc2snnc2c1	62	–	–	–	–	62	56	54	77	–	63
CCC(C)CN1C(=O)CSCC1(C)C(=O)Nc1c(C)cccc1C (stereo not drawn)	·	–	·	·	–	·	·	·	·	·	·
COc1cc(-c2nc(-c3cccc(C)c3)no2)cc(OC)c1OC	–	–	–	–	–	–	·	·	·	·	·
O=S(=O)(NCCS(=O)(=O)N1CCN(c2ccc(F)cc2)CC1)c1ccccc1	·	–	·	·	–	·	·	·	·	·	·
CCCc1[nH]n(-c2ccc([N+](=O)[O-])cc2)c(=O)c1C=NCCN1CCNCC1	87	·	84	–	·	92	78	50	57	85	69
C[C@@H]1CN([C@H](C)CO)C(=O)CCCn2cc(nn2)CO[C@H]1CN(C)C(=O)c1cc(-c2ccccc2)on1	·	–	·	·	–	·	·	·	·	·	·
Nc1[nH]ncc1-c1ccc(Cl)cc1	–	–	–	–	–	–	·	·	·	·	·
CN(C)c1ccc(-c2cc3ccccc3c(=O)o2)cc1	66	–	84	·	–	77	–	–	–	–	–
N#Cc1c(SCc2ccc(Cl)cc2)sc(C(=O)c2ccccc2)c1N	–	–	–	–	–	–	·	·	·	·	·
SMILES	SENP7 inh	SENP8 block-1	SENP8 block-2	Platelet DG rel	SENP1 inh	SENP6 block	SENP8 conf	SENP6 conf	SENP7 conf	Casp3 SENP sel	Luc interf
O=C(O)c1cnc2ccccc2n1	–	–	–	–	–	–	·	·	·	·	·
COc1cccc(-c2nc3ccccc3c(=O)o2)c1	–	–	–	–	–	–	·	·	·	·	·
FC(F)(F)c1cccc(-c2nc(-c3ccncc3)no2)c1	·	–	·	–	–	·	·	·	·	·	·
COc1ccc(OC)c(Nc2cc3ccccc3c(=O)[nH]2)c1	97	–	88	–	–	94	–	74	–	–	–
COc1ccc2oc(=O)cc(C)c2c1	–	–	–	–	–	–	·	·	·	·	·
Cc1ccc2c(c1)N(CCCC(=O)Nc1cccc(C(F)(F)F)c1)C(=O)CO2	–	–	–	–	–	–	·	·	·	·	·
Cc1c(N2C(=O)/C(=C/c3ccccc3)SC2=S)c(=O)n(-c2ccccc2)n1C	–	–	–	–	–	–	·	·	·	·	·
Cc1ccc(-c2cc(-c3cccc(F)c3)n[nH]2)c(O)c1	–	–	–	–	–	77.8	74.6	72.4	87.2	–	–
CCC(=O)N(c1ccc(F)cc1)C1C=CS(=O)(=O)C1 (stereo not drawn)	95.4	–	–	–	–	–	–	–	–	–	–
COC(=O)c1ccc(NC(=O)CN2C(=O)NC3(CCC(C)CC3)C2=O)cc1 (stereo not drawn)	–	–	–	·	–	–	·	·	·	·	·
O=C1CC(/C=C/c2ccc(Cl)cc2)=Nc2ccccc2N1	–	–	–	–	–	–	·	·	·	·	·
CCN(CC)S(=O)(=O)c1ccc2oc(Nc3ccccc3)nc2c1	–	–	–	–	–	55	–	–	71	–	–
O=C(Nc1ccc2c(c1)OCO2)c1noc2c1CCCCC2	60	–	–	–	–	74	63	63	87	67	69
CC(=O)Nc1ccc(C(=O)COC(=O)C2CCCCC2)c(F)c1	58	–	57	·	–	78	–	–	80	–	–
O=c1oc2ccccc2cc1-c1ccc(O)cc1O	–	–	–	–	–	–	·	·	·	·	·
O=c1[nH]c(Nc2ccccc2)cc2ccccc12	94	–	96	–	–	89	55	80	59	–	–
O=C(Nc1ccc(NC(=O)C2CC2)cn1)c1ccccc1	–	–	–	–	–	65	55	53	77	84	–
N#CC(=C1CCCC1)c1nc(-c2cc3ccccc3oc2=O)cs1	–	–	–	–	–	–	·	·	·	·	·
COC(=O)c1cc(OC)nc2c1c(=O)n(C)c(=O)n2C	–	–	–	–	–	–	·	·	·	·	·
Cc1ccc(NC(=O)CCNC(=O)c2ccc(Br)cc2)cc1S(=O)(=O)N1CCCCCC1	–	–	–	–	–	–	·	·	·	·	·
O=C(Nc1ncc([N+](=O)[O-])s1)c1ccccc1Br	76	–	86	–	–	90	91	90	100	94	71

High-throughput results from PubChem BioAssay.
